# According to ChEMBL document CHEMBL3217705, “Synthesis and evaluation of stable substrate analogs as potential modulators of cyclodiphosphate synthase IspF” (Medchemcomm, 2013):
# Activity calls are given as the source filed them. The calls are words filed in the database; no cut-off is given here.
# Key:
# [1] = target: T1, 2-C-methyl-D-erythritol 2,4-cyclodiphosphate synthase (Escherichia coli (strain K12)) (UniProt P62617); assay: Inhibition of Escherichia coli IspF-MEP complex at 700 uM pre-incubated for 30 mins by HPLC based […] formation assay relative to untreated control
# T1 sequence (whole entry): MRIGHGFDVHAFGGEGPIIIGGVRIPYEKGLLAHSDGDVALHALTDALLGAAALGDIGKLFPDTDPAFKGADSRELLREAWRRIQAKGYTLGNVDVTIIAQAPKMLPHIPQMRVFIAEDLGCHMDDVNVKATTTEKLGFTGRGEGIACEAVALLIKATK
# Summary of the method: (§1)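 E. coli IspF alone or preformed IspF–MEP complex was incubated with 100 µM CDPME2P substrate. Test agents were present at 1000 µM or 700 µM, either without or after a 30 min pre-incubation. The rate of CMP formation was compared with a no-compound control run under the same pre-incubation; residual activity was taken after pre-incubation.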
# [2] = target: T1, 2-C-methyl-D-erythritol 2,4-cyclodiphosphate synthase (Escherichia coli (strain K12)); assay: Inhibition of Escherichia coli IspF-MEP complex at 700 uM by HPLC based […] formation assay; summary of the method: as §1
# [3] = target: T2, 2-C-methyl-D-erythritol 2,4-cyclodiphosphate synthase (Escherichia coli (strain K12), UniProt P62617); assay: Inhibition of Escherichia coli IspF-MEP complex by HPLC based […] formation assay
# T2 sequence (P62617 whole entry): T1 sequence (whole entry)
# [4] = target: T2, 2-C-methyl-D-erythritol 2,4-cyclodiphosphate synthase; assay: Inhibition of Escherichia coli IspF by HPLC based […] formation assay
# [5] = target: T1, 2-C-methyl-D-erythritol 2,4-cyclodiphosphate synthase (Escherichia coli (strain K12)); assay: Activation of Escherichia coli IspF assessed as increase in rate of […] formation at 100 uM pre-incubated for 30 mins by HPLC based […] formation assay relative to untreated control
# [6] = target: T1, 2-C-methyl-D-erythritol 2,4-cyclodiphosphate synthase (Escherichia coli (strain K12)); assay: Inhibition of Escherichia coli IspF-MEP complex at 100 uM pre-incubated for 30 mins by HPLC based […] formation assay
# [7] = target: T1, 2-C-methyl-D-erythritol 2,4-cyclodiphosphate synthase (Escherichia coli (strain K12)); assay: Inhibition of Escherichia coli IspF at 500 uM by HPLC based CMP formation assay
# [8] = target: T1, 2-C-methyl-D-erythritol 2,4-cyclodiphosphate synthase (Escherichia coli (strain K12)); assay: Inhibition of Escherichia coli IspF-MEP complex at 500 uM by HPLC based CMP formation assay; conditions: TDE = time-dependent effect
# [9] = target: T1, 2-C-methyl-D-erythritol 2,4-cyclodiphosphate synthase (Escherichia coli (strain K12)); assay: Activation of Escherichia coli IspF assessed as residual enzyme activity at 500 uM pre-incubated for 30 mins by HPLC based CMP formation assay
# [10] = target: T1, 2-C-methyl-D-erythritol 2,4-cyclodiphosphate synthase (Escherichia coli (strain K12)); assay: Activation of Escherichia coli IspF-MEP complex assessed as increase in rate of […] formation at 100 uM by HPLC based […] formation assay relative to untreated control
# [11] = target: T1, 2-C-methyl-D-erythritol 2,4-cyclodiphosphate synthase (Escherichia coli (strain K12)); assay: Activation of Escherichia coli IspF-MEP complex assessed as increase in rate of […] formation at 100 uM pre-incubated for 30 mins by HPLC based […] formation assay relative to untreated control
# [12] = target: T1, 2-C-methyl-D-erythritol 2,4-cyclodiphosphate synthase (Escherichia coli (strain K12)); assay: Activation of Escherichia coli IspF-MEP complex assessed as increase in rate of […] formation at 1000 uM pre-incubated for 30 mins by HPLC based […] formation assay relative to untreated control; summary of the method: as §1
# [13] = target: T1, 2-C-methyl-D-erythritol 2,4-cyclodiphosphate synthase (Escherichia coli (strain K12)); assay: Activation of Escherichia coli IspF-MEP complex assessed as increase in rate of […] formation at 1000 uM by HPLC based […] formation assay relative to untreated control; summary of the method: as §1
# [14] = target: T1, 2-C-methyl-D-erythritol 2,4-cyclodiphosphate synthase (Escherichia coli (strain K12)); assay: Activation of Escherichia coli IspF assessed as increase in rate of […] formation at 1000 uM pre-incubated for 30 mins by HPLC based […] formation assay relative to untreated control; summary of the method: as §1
# [15] = target: T1, 2-C-methyl-D-erythritol 2,4-cyclodiphosphate synthase (Escherichia coli (strain K12)); assay: Activation of Escherichia coli IspF assessed as assessed as residual enzyme activity at 1000 uM pre-incubated for 30 mins by HPLC based […] formation assay relative to untreated control; summary of the method: as §1
# [16] = target: T1, 2-C-methyl-D-erythritol 2,4-cyclodiphosphate synthase (Escherichia coli (strain K12)); assay: Activation of Escherichia coli IspF assessed as increase in rate of […] formation at 1000 uM by HPLC based […] formation assay relative to untreated control
# Summary of the method: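 IspF activity was read as the rate of CMP formation from 100 µM CDPME2P, with the test compound at 1000 µM. The rate is expressed relative to a control run without compound.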
smiles,measurement,setting,value
Nc1ccn([C@@H]2O[C@H](COP(=O)(O)CP(=O)(O)O)[C@@H](O)[C@H]2O)c(=O)n1,inhibition,[1],74%
same,inhibition,[2],69%
same,IC50,[3],343 µM
same,IC50,[4],797 µM
C[C@@](CO)(OP(=O)(O)O)[C@H](O)COP(=O)(O)CP(=O)(O)OC[C@H]1O[C@@H](n2ccc(N)nc2=O)[C@H](O)[C@@H]1O,fold change (FC),[5],7.6
same,inhibition,[6],37%
same,inhibition,[7],inactive
same,inhibition,[8],tde
same,Activity,[9],60%
C[C@](O)(CO)[C@H](O)COP(=O)(O)CP(=O)(O)OC[C@H]1O[C@@H](n2ccc(N)nc2=O)[C@H](O)[C@@H]1O,Activity,[10],Active
same,fold change (FC),[11],1.3
same,fold change (FC),[5],2.2
same,Activity,[9],inactive
C[C@](O)(CO)[C@H](O)COP(=O)(O)OP(=O)(O)OC[C@H]1O[C@@H](n2ccc(N)nc2=O)[C@H](O)[C@@H]1O,Activity,[10],inactive
same,Activity,[11],inactive
same,Activity,[5],inactive
same,Activity,[9],inactive
Nc1ccn([C@@H]2O[C@H](COP(=O)(O)OP(=O)(O)O)[C@@H](O)[C@H]2O)c(=O)n1,inhibition,[2],inactive
same,IC50,[4],768 µM
C[C@](O)(CO)[C@H](O)COP(=O)(O)CP(=O)(O)O,Activity,[12],inactive
same,Activity,[13],inactive
same,fold change (FC),[14],8.7
same,Activity,[15],54%
same,fold change (FC),[16],1.8
